pEC50, pIC50: −log10 of the molar value. Values after ≈ are worked out from the molar mass of the structure shown. Active and inactive are the calls of the source. The calls are words filed in the database; no cut-off is given here.
Tests used:
[1] = tested on: Human immunodeficiency virus 1; assay: (§1) Antiviral activity against HIV1 LAI infected in human HeLa-P4 cells harboring a stably integrated LTR-linked LacZ reporter gene assessed as inhibition of viral replication at 50 uM preincubated with cells for 2 hrs followed by viral infection and measured after 48 hrs of compound challenge by CPRG based beta-galactosidase assay relative to control; assay type: functional; conditions: Human immunodeficiency virus 1, LAI, HeLaP4
Procedure, shortened: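 Single-concentration screen: HeLa P4 cells (stably integrated LTR–LacZ reporter) infected with HIV-1 Laï and incubated 48 h with compound at 50 µM; zidovudine as positive control.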

[2] = Cytotoxicity against human HeLa-P4 cells at 50 uM […] by MTS assay relative to control; assay type: cell-based; conditions: hela p4, 50 µM
[3] = tested on: Human immunodeficiency virus 1; assay: as §1, with “replication” for “replication at 50 uM”, “assay” for “assay relative to control”; assay type: functional, organism-based; conditions: for pEC50: Human immunodeficiency virus 1, LAI, HeLaP4, read-out: EC50; for EC50: hela p4
[4] = tested on: Human immunodeficiency virus 1; assay: Antiviral activity against HIV1 LAI infected in human MT2 cells assessed as suppression of viral replication up to 50 uM pre-incubated with cells for 2 hr before viral infection and measured after 3 days of cultivation by RT-PCR analysis; assay type: functional, organism-based; conditions: dose microM <=50, time 3.0 day
[5] = Thermodynamic solubility of compound in PBS at pH 7.4 incubated for 24 hrs under shaking condition by HPLC analysis; assay type: physicochemical; conditions: read-out: Therm_solubility
[6] = Octanol/water partition coefficient, logD of the compound at pH 7.4 by shake flask method; assay type: physicochemical
[7] = Plasma protein binding in mouse at 1 uM incubated for 4 hrs by rapid equilibrium dialysis method; assay type: ADME, cell-free; conditions: read-out: PPB (converted)
[8] = Metabolic stability in CD1 mouse liver microsomes assessed as half life of compound at 1 uM and measured up to 60 mins in presence of NADPH by LC-MS analysis; assay type: ADME, Microsome
[9] = Stability in CD-1 mouse plasma assessed as parent compound remaining at 1 uM measured up to 60 mins by LC-MS/MS analysis; assay type: ADME, cell-free; conditions: read-out: Stabilty
[10] = Cmax in iv dosed mouse plasma measured after 10 mins; assay type: ADME, organism-based; design: route intravenous, time 10 min
[11] = Cmax in po dosed mouse plasma measured after 10 mins; assay type: ADME, organism-based; design: route oral, time 10 min
[12] = target: Human immunodeficiency virus type 1 reverse transcriptase (Human immunodeficiency virus 1, UniProt Q72547); assay: Inhibition of wild-type recombinant HIV-1 subtype B reverse transcriptase p66/p51 heterodimer expressed in Escherichia coli using calf thymus DNA and [3H]-deoxythymidine 5'-triphophaste as substrate measured after 15 mins by liquid scintillation counting method
Procedure, shortened: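 Inhibition measured with subtype B wild-type HIV-1 RT in an in vitro susceptibility assay; nevirapine and AZT as positive controls.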

[13] = tested on: Human immunodeficiency virus 1; assay: Inhibition of recombinant HIV1 integrase mediated strand transfer activity at 0.1 to 333 uM in presence of U5A/U5B2 and [gamma-32P]ATP; conditions: dose microM 0.1-333
Procedure, shortened: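 HIV-1 integrase strand-transfer reaction run with increasing inhibitor concentrations from 100 nM to 333 µM, with raltegravir as positive control, and the strand-transfer efficiency was measured.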

| Compound | inhibition at 50 µM [1] [%] | Activity [2] [%] | other results |
| --- | --- | --- | --- |
| COC(=O)c1c(N)c(C#N)nn1-c1ccccc1I | < 30 | > 15 |  |
| COC(=O)c1c(N)c(C#N)nn1-c1ccccc1C(=O)OC(C)(C)C | < 30 | 2.8 |  |
| COC(=O)c1c2nc(-c3cccc(Br)c3)cc(N)c2nn1-c1cccc(OC)c1 | 54 | 2 |  |
| COC(=O)c1c(N)c(C#N)nn1-c1ccc(F)cc1 | < 30 | 6 |  |
| COC(=O)c1c(N)c(C#N)nn1-c1ccccc1Cl | 30 | 2.4 |  |
| COC(=O)c1c(N)c(C#N)nn1-c1ccccc1F | < 30 | 3.6 |  |
| COC(=O)c1c(N)c(C#N)nn1-c1cccc(F)c1 | 48 | 0 |  |
| COC(=O)c1c(N)c(C#N)nn1-c1cccc(Cl)c1 | < 30 | 11 |  |
| C[C@H](Cn1cnc2c(N)ncnc21)OCP(=O)(O)O [TENOFOVIR ANHYDROUS] |  |  | pEC50 [3]: 4.88 |
| COC(=O)c1c(N)c(C#N)nn1-c1ccc(Cl)cc1 | 56 | > 15 |  |
| COC(=O)c1c(N)c(C#N)nn1-c1ccccc1 | < 30 | 7 |  |
| COC(=O)c1c(N)c(C#N)nn1-c1ccc([N+](=O)[O-])cc1 | 43 | 0 |  |
| COC(=O)c1c(N)c(C#N)nn1-c1cccc(C(F)(F)F)c1 | < 30 | > 15 |  |
| COC(=O)c1c(N)c(C#N)nn1-c1ccccc1Br | 32 | 4.8 |  |
| COC(=O)c1c(N)c(C#N)nn1-c1ccc(C(F)(F)F)cc1 | < 30 | 14 |  |
| COC(=O)c1c(N)c(C#N)nn1-c1ccccc1[N+](=O)[O-] | 42 | 0 |  |
| COC(=O)c1c(N)c(C#N)nn1-c1ccccc1OC | < 30 | 9.2 |  |
| COC(=O)c1c(N)c(C#N)nn1-c1ccc(Br)cc1 | 67 | > 15 |  |
| COC(=O)c1c(N)c(C#N)nn1-c1ccc(C(=O)OC(C)(C)C)cc1 | 47 | 14 |  |
| COC(=O)c1c(N)c(C#N)nn1-c1cccc([N+](=O)[O-])c1 | 47 | 0 |  |
| COC(=O)c1c(N)c(C#N)nn1-c1ccc(OCc2ccccc2)cc1 | < 30 | 3.8 |  |
| COC(=O)c1c(N)c(C#N)nn1-c1cccc(C(=O)OC(C)(C)C)c1 | 36 | 0 |  |
| COC(=O)c1c(N)c(C#N)nn1-c1cccc(OC)c1 | < 30 | 6 |  |
| C#Cc1ccccc1-n1nc(C#N)c(N)c1C(=O)OC | < 30 | 7 |  |
| COC(=O)c1c(N)c(C#N)nn1-c1ccccc1OCc1ccccc1 | 63 | 9 | pEC50 [3]: 4.71; EC50 [3]: Dose-dependent effect; Activity [4]: Active; solubility thermodynamic at 24 h [5]: 9.6 µM (≈ 3.34 µg/mL); logD [6]: 3.69; fraction unbound at 4 h, 1 µM [7]: 0.05; half-life at 1 µM [8]: 3 min; remaining at 1 h, 1 µM [9]: 100%; Cmax [10]: 238 ng/mL; Cmax [11]: 18 ng/mL; pIC50 [12]: < 3.00; inhibition [13]: inactive |
| C#Cc1cccc(-n2nc(C#N)c(N)c2C(=O)OC)c1 | < 30 | 14 |  |
| COC(=O)c1c(N)c(C#N)nn1-c1cccc(OCc2ccccc2)c1 | 65 | 11 | pEC50 [3]: 4.82; EC50 [3]: Dose-dependent effect; Activity [4]: Active; solubility thermodynamic at 24 h [5]: 1.03 µM (≈ 0.359 µg/mL); logD [6]: 3.84; half-life at 1 µM [8]: 4.6 min; remaining at 1 h, 1 µM [9]: 100%; Cmax [10]: 241 ng/mL |
| COC(=O)c1c(N)c(C#N)nn1-c1cccc(Br)c1 | 42 | 9 |  |
| COC(=O)c1c(N)c(C#N)nn1-c1ccc(OC)cc1 | < 30 | 14.6 |  |
